Like-named read-outs stand apart in the source and are kept apart here.
What was measured:
[1] = Stability of the analytes in human plasma at QC levels; assay type: in vitro ADME; settings: for Short-term Dev. (%) / Short-term MCM ± SD: 6 h, r.t.; for Short-term Dev. (%) / Short-term MCM ± SD / Long-term Dev. (%) / Long-term MCM ± SD / Freeze–thaw Dev. (%) / Freeze–thaw MCM ± SD: human plasma; for Short-term Dev. (%) / Short-term MCM ± SD / Long-term Dev. (%) / Long-term MCM ± SD / The autosampler Dev. (24h, %) / The autosampler MCM ± SD (24h) / The autosampler Dev. (48h, %) / The autosampler MCM ± SD (48h) / Freeze–thaw Dev. (%) / Freeze–thaw MCM ± SD: n = 5; for Long-term Dev. (%) / Long-term MCM ± SD: 40 days; for Long-term Dev. (%) / Long-term MCM ± SD / Freeze–thaw Dev. (%) / Freeze–thaw MCM ± SD: −40 °C; for The autosampler Dev. (24h, %) / The autosampler MCM ± SD (24h) / The autosampler Dev. (48h, %) / The autosampler MCM ± SD (48h): autosampler r.t.; for Freeze–thaw Dev. (%) / Freeze–thaw MCM ± SD: four cycles
Outline: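 QC plasma made by spiking working solution into drug-free human plasma (1:9); the phosphate ester is pre-stabilised with 2M sodium cacodylate and 50% KF. Freeze-thaw: frozen at −40 °C for 24 h, thawed at 25 °C. Short-term: 6 h at room temperature. Long-term: −40 °C for 40 days. Quantified by UPLC-MS/MS against 1/x-weighted analyte/IS peak-area-ratio calibration curves.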

[2] = reported; cited from earlier work
[3] = assay type: in vivo, human (Chinese male healthy subjects); settings: for AUC0–∞ / Tmax / T½ (half-life of elimination) / AUC0–t: mean ± SD, n = 23; for Tmax / T½ (half-life of elimination): single i.m. injection; for AUC0–t: t = 4 h (BDP), 120 h (BOH), 360 h (B17P)

Row | Compound | Short-term Dev. (%) ([1]; high QC) | Short-term MCM ± SD ([1]; high QC) | Long-term Dev. (%) ([1]; high QC) | Long-term MCM ± SD ([1]; high QC) | The autosampler Dev. (24h, %) ([1]; high QC) [%] | The autosampler MCM ± SD (24h) ([1]; high QC) | The autosampler Dev. (48h, %) ([1]; high QC) [%] | The autosampler MCM ± SD (48h) ([1]; high QC) | Freeze–thaw Dev. (%) ([1]; high QC) | Freeze–thaw MCM ± SD ([1]; high QC) | Short-term Dev. (%) ([1]; low QC) | Short-term MCM ± SD ([1]; low QC) | Long-term Dev. (%) ([1]; low QC) | Long-term MCM ± SD ([1]; low QC) | The autosampler Dev. (24h, %) ([1]; low QC) [%] | The autosampler MCM ± SD (24h) ([1]; low QC) | The autosampler Dev. (48h, %) ([1]; low QC) [%] | The autosampler MCM ± SD (48h) ([1]; low QC) | Freeze–thaw Dev. (%) ([1]; low QC) | Freeze–thaw MCM ± SD ([1]; low QC) | other results
1 | CCC(=O)O[C@]1(C(=O)CO)[C@@H](C)C[C@H]2[C@@H]3CCC4=CC(=O)C=C[C@]4(C)[C@@]3(F)[C@@H](O)C[C@@]21C [B17P, betamethasone 17-monopropionate] | −8.39 | 3.435 ± 0.353 × 10^−9 mol·dm^−3 | 10.5 | 4.185 ± 0.616 × 10^−9 mol·dm^−3 | −12.14 | 3.295 ± 0.304 × 10^−9 mol·dm^−3 | −4.7 | 3.574 ± 0.531 × 10^−9 mol·dm^−3 | 2.2 | 3.832 ± 0.330 × 10^−9 mol·dm^−3 | 9.09 | 0.214 ± 0.020 × 10^−9 mol·dm^−3 | 4.54 | 0.205 ± 0.027 × 10^−9 mol·dm^−3 | 5.68 | 0.208 ± 0.022 × 10^−9 mol·dm^−3 | −5.68 | 0.185 ± 0.025 × 10^−9 mol·dm^−3 | 12.5 | 0.221 ± 0.335 × 10^−9 mol·dm^−3 | Short-term Dev. (%) ([1]; middle QC): 2.08%; Short-term MCM ± SD ([1]; middle QC): 1.196 ± 0.112 × 10^−9 mol·dm^−3; Long-term Dev. (%) ([1]; middle QC): 5.91%; Long-term MCM ± SD ([1]; middle QC): 1.241 ± 0.129 × 10^−9 mol·dm^−3; The autosampler Dev. (24h, %) ([1]; middle QC): 7.80%; The autosampler MCM ± SD (24h) ([1]; middle QC): 1.266 ± 0.094 × 10^−9 mol·dm^−3; The autosampler Dev. (48h, %) ([1]; middle QC): −5.02%; The autosampler MCM ± SD (48h) ([1]; middle QC): 1.114 ± 0.129 × 10^−9 mol·dm^−3; Freeze–thaw Dev. (%) ([1]; middle QC): 6.62%; Freeze–thaw MCM ± SD ([1]; middle QC): 1.250 ± 0.112 × 10^−9 mol·dm^−3; elimination half-life time [2]: 80.8 h; AUC0–∞ ([3]; Reference formulation): 281.7 ± 91.50 × 10^−9 mol·dm^−3·h^−1; Tmax ([3]; Reference formulation): 17.74 ± 13.04 h; T½ (half-life of elimination) ([3]; Reference formulation): 106.6 ± 35.93 h; AUC0–∞ ([3]; Test formulation): 305.4 ± 108.1 × 10^−9 mol·dm^−3·h^−1; Tmax ([3]; Test formulation): 19.83 ± 12.27 h; T½ (half-life of elimination) ([3]; Test formulation): 101.3 ± 39.43 h; AUC0–t ([3]; Test formulation): 259.2 ± 89.1 × 10^−9 mol·dm^−3·h^−1
2 | CCC(=O)OCC(=O)[C@@]1(O)[C@@H](C)C[C@H]2[C@@H]3CCC4=CC(=O)C=C[C@]4(C)[C@@]3(F)[C@@H](O)C[C@@]21C [B21P, betamethasone 21-monopropionate] | −8.64 | 3.944 ± 0.303 × 10^−9 mol·dm^−3 | −9.13 | 3.924 ± 0.078 × 10^−9 mol·dm^−3 | −8.3 | 3.960 ± 0.160 × 10^−9 mol·dm^−3 | −9.13 | 3.924 ± 0.171 × 10^−9 mol·dm^−3 | −2.48 | 4.211 ± 0.301 × 10^−9 mol·dm^−3 | 2.97 | 0.463 ± 0.062 × 10^−9 mol·dm^−3 | 8.42 | 0.488 ± 0.067 × 10^−9 mol·dm^−3 | 7.92 | 0.486 ± 0.020 × 10^−9 mol·dm^−3 | −0.5 | 0.448 ± 0.038 × 10^−9 mol·dm^−3 | 2.97 | 0.463 ± 0.024 × 10^−9 mol·dm^−3 | Short-term Dev. (%) ([1]; middle QC): −2.87%; Short-term MCM ± SD ([1]; middle QC): 1.873 ± 0.094 × 10^−9 mol·dm^−3; Long-term Dev. (%) ([1]; middle QC): −1.98%; Long-term MCM ± SD ([1]; middle QC): 1.891 ± 0.143 × 10^−9 mol·dm^−3; The autosampler Dev. (24h, %) ([1]; middle QC): 2.05%; The autosampler MCM ± SD (24h) ([1]; middle QC): 1.993 ± 0.129 × 10^−9 mol·dm^−3; The autosampler MCM ± SD (48h) ([1]; middle QC): 2.007 ± 0.156 × 10^−9 mol·dm^−3; Freeze–thaw Dev. (%) ([1]; middle QC): 1.08%; Freeze–thaw MCM ± SD ([1]; middle QC): 1.949 ± 0.147 × 10^−9 mol·dm^−3; plasma concentration in healthy subjects' plasma samples (detectability) ([3]; after i.m. injection of the compound medicine BSP and BDP): slightly above the LLOQ
3 | CCC(=O)OCC(=O)[C@@]1(OC(=O)CC)[C@@H](C)C[C@H]2[C@@H]3CCC4=CC(=O)C=C[C@]4(C)[C@@]3(F)[C@@H](O)C[C@@]21C [BDP, betamethasone dipropionate] | −0.51 | 44.42 ± 0.893 × 10^−9 mol·dm^−3 | 4.01 | 46.43 ± 1.399 × 10^−9 mol·dm^−3 | −6.84 | 41.59 ± 1.016 × 10^−9 mol·dm^−3 | −2.95 | 43.33 ± 1.131 × 10^−9 mol·dm^−3 | 0.68 | 44.94 ± 1.177 × 10^−9 mol·dm^−3 | 4.0 | 0.258 ± 0.048 × 10^−9 mol·dm^−3 | −3.2 | 0.240 ± 0.012 × 10^−9 mol·dm^−3 | −11.2 | 0.220 ± 0.016 × 10^−9 mol·dm^−3 | −10.4 | 0.222 ± 0.020 × 10^−9 mol·dm^−3 | 11.2 | 0.276 ± 0.042 × 10^−9 mol·dm^−3 | Short-term Dev. (%) ([1]; middle QC): 2.04%; Short-term MCM ± SD ([1]; middle QC): 4.746 ± 0.155 × 10^−9 mol·dm^−3; Long-term Dev. (%) ([1]; middle QC): 1.80%; Long-term MCM ± SD ([1]; middle QC): 4.734 ± 0.141 × 10^−9 mol·dm^−3; The autosampler Dev. (24h, %) ([1]; middle QC): −7.45%; The autosampler MCM ± SD (24h) ([1]; middle QC): 4.304 ± 0.123 × 10^−9 mol·dm^−3; The autosampler Dev. (48h, %) ([1]; middle QC): −5.68%; The autosampler MCM ± SD (48h) ([1]; middle QC): 4.387 ± 0.103 × 10^−9 mol·dm^−3; Freeze–thaw Dev. (%) ([1]; middle QC): 3.45%; Freeze–thaw MCM ± SD ([1]; middle QC): 4.811 ± 0.135 × 10^−9 mol·dm^−3; elimination half-life time [2]: 0.43 h
4 | C[C@H]1C[C@H]2[C@@H]3CCC4=CC(=O)C=C[C@]4(C)[C@@]3(F)[C@@H](O)C[C@]2(C)[C@@]1(O)C(=O)CO [BOH, betamethasone] | 8.02 | 64.74 ± 5.074 × 10^−9 mol·dm^−3 | −12.3 | 52.55 ± 2.816 × 10^−9 mol·dm^−3 | −10.82 | 53.47 ± 2.906 × 10^−9 mol·dm^−3 | 6.68 | 63.95 ± 3.102 × 10^−9 mol·dm^−3 | 5.54 | 63.29 ± 2.673 × 10^−9 mol·dm^−3 | 9.63 | 0.610 ± 0.048 × 10^−9 mol·dm^−3 | 7.34 | 0.597 ± 0.064 × 10^−9 mol·dm^−3 | 5.04 | 0.584 ± 0.056 × 10^−9 mol·dm^−3 | 2.29 | 0.569 ± 0.087 × 10^−9 mol·dm^−3 | 3.67 | 0.577 ± 0.038 × 10^−9 mol·dm^−3 | Short-term Dev. (%) ([1]; middle QC): 8.82%; Short-term MCM ± SD ([1]; middle QC): 10.87 ± 0.633 × 10^−9 mol·dm^−3; Long-term Dev. (%) ([1]; middle QC): 5.78%; Long-term MCM ± SD ([1]; middle QC): 10.57 ± 0.577 × 10^−9 mol·dm^−3; The autosampler MCM ± SD (24h) ([1]; middle QC): 10.20 ± 0.505 × 10^−9 mol·dm^−3; The autosampler Dev. (48h, %) ([1]; middle QC): 3.89%; The autosampler MCM ± SD (48h) ([1]; middle QC): 10.38 ± 0.513 × 10^−9 mol·dm^−3; Freeze–thaw Dev. (%) ([1]; middle QC): 4.88%; Freeze–thaw MCM ± SD ([1]; middle QC): 10.48 ± 0.645 × 10^−9 mol·dm^−3; AUC0–∞ ([3]; Reference formulation): 915.3 ± 206.5 × 10^−9 mol·dm^−3·h^−1; AUC0–∞ ([3]; Test formulation): 856.6 ± 269.4 × 10^−9 mol·dm^−3·h^−1; AUC0–t ([3]; Test formulation): 820.2 ± 249.4 × 10^−9 mol·dm^−3·h^−1
5 | C[C@H]1C[C@H]2[C@@H]3CCC4=CC(=O)C=C[C@]4(C)[C@@]3(F)[C@@H](O)C[C@]2(C)[C@@]1(O)C(=O)COP(=O)([O-])[O-].[Na+].[Na+] [BSP, betamethasone sodium phosphate] | −3.78 | 310.9 ± 14.43 × 10^−9 mol·dm^−3 | −1.02 | 320.0 ± 10.35 × 10^−9 mol·dm^−3 | −2.94 | 313.6 ± 35.39 × 10^−9 mol·dm^−3 | 11.19 | 359.2 ± 22.46 × 10^−9 mol·dm^−3 | −2.50 | 315.1 ± 4.665 × 10^−9 mol·dm^−3 | −1.19 | 4.988 ± 0.250 × 10^−9 mol·dm^−3 | −1.07 | 4.994 ± 0.560 × 10^−9 mol·dm^−3 | 4.03 | 5.252 ± 0.696 × 10^−9 mol·dm^−3 | 10.63 | 5.585 ± 0.616 × 10^−9 mol·dm^−3 | −2.84 | 4.905 ± 0.357 × 10^−9 mol·dm^−3 | Short-term Dev. (%) ([1]; middle QC): −2.55%; Short-term MCM ± SD ([1]; middle QC): 39.36 ± 5.767 × 10^−9 mol·dm^−3; Long-term Dev. (%) ([1]; middle QC): −1.06%; Long-term MCM ± SD ([1]; middle QC): 39.94 ± 5.576 × 10^−9 mol·dm^−3; The autosampler Dev. (24h, %) ([1]; middle QC): 1.08%; The autosampler MCM ± SD (24h) ([1]; middle QC): 40.83 ± 5.209 × 10^−9 mol·dm^−3; The autosampler Dev. (48h, %) ([1]; middle QC): 9.88%; The autosampler MCM ± SD (48h) ([1]; middle QC): 44.38 ± 5.581 × 10^−9 mol·dm^−3; Freeze–thaw Dev. (%) ([1]; middle QC): −2.67%; Freeze–thaw MCM ± SD ([1]; middle QC): 39.30 ± 5.785 × 10^−9 mol·dm^−3; stability in human blank plasma ([1]; without stabilizer (sodium cacodylate, potassium fluoride)): labile

From article PMC5042352 (Analytical methods : advancing methods and applications, 2016)
